Only some compounds are listed: those with a hit (about 3.1% of all), similar ones and a draw of the others.
hERG protect: shields human hERG channel from block by proarrhythmic agents | Q12809 | CHO-hERG, FluxOR thallium flux, dofetilide IC70 present | activation (rescue from dofetilide block), less the hit threshold, % at 10 µM | 0.51% of 310,000 active;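 active = activation above the mean of controls blocked by dofetilide plus 5 SD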;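 also: thallium influx through hERG after potassium depolarization seen as dye fluorescence rise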
KCNQ1 inh: blocks the human KCNQ1 potassium channel; CHO-K1 KCNQ1, FluxOR thallium flux fluorescence; active compounds read high; B-score at 10 µM; 1.3% of 310,000 active; AID 2642;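 active = compounds whose thallium flux B-score, printed positive for inhibition, exceeds three library SD while starting fluorescence stays within three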;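 also: channel opened by potassium depolarization with thallium stimulus after 20 min compound exposure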
KCNK9 block: blocks the human KCNK9 two-pore domain potassium channel | 1.2% of 310,000 active | B-score at 10 µM | AID 488922 | HEK293 KCNK9, FluxOR thallium flux fluorescence; active compounds read low;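 active = ratio B-score over 3 SD below the library mean, with starting fluorescence within 5 SD of its mean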;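 also: negative B-score means less thallium flux so channel inhibition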
KCNK3 block: human KCNK3 channel inhibition, primary screen; O14649; CHO-KCNK3 thallium flux, FluxOR fluorescence; active compounds read low; AID 602410; B-score at 10 µM; 0.84% of 340,000 active;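 active = B-score under library mean minus 4 SD, starting fluorescence ratio at most library mean plus 5 SD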;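 also: more negative B-score means stronger inhibition of thallium flux through KCNK3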
KCNQ1 act: human KCNQ1 channel potentiation or activation. B-score at 10 µM. CHO-K1 KCNQ1, thallium flux FluxOR fluorescence; active compounds read high. AID 2648. 0.35% of 310,000 active;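 active = fluorescence ratio B-score, a plate-corrected score, at least three library SD, with initial intensity B-score within 5 SD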
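assay system = CHO-K1 cells stably expressing KCNQ1 | medium = assay buffer, equal DMSO in all wells | timing = 37 °C overnight plating, 90-min dark dye load, 20-min compound pretreatment | measured by = kinetic FluxOR thallium fluorescence, 10-s 1-Hz baseline, 110-s post-stimulus read | measure = fluorescence change relative to baseline, converted to B score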
KCNQ1 block val: reconfirmed blocker of the human KCNQ1 potassium channel | 93% of 1,600 active | inhibition, % at 10 µM | shares compounds with KCNQ1 inh | KCNQ1 cell line, FluxOR thallium flux fluorescence;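 active = primary screen active, with duplicate mean exceeding buffer control mean plus 3 SD of buffer wells, cut at about 28% in these data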
CHO KCNQ1 ctr: KCNQ1 inhibitor counter-screen hit in parental CHO cells; shares compounds with KCNQ1 inh; AID 588366; fluorescence ratio (Tl flux) at 10 µM; parental CHO-K1, FluxOR thallium flux fluorescence ratio; active compounds read low; zero means no signal rise above baseline; 21% of 1,600 active;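 active = mean of duplicate thallium-flux fluorescence ratios in parental host cells more than 5 SD below the buffer control mean, cut at about 0.38 in these data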;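 also: ratio is peak minus minimum fluorescence divided by baseline fluorescence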
KCNQ1 APC inh: human KCNQ1 inhibition validated by electrophysiology. shares compounds with KCNQ1 inh. KCNQ1-CHO cells, automated patch clamp current. calls only at 10 µM. 20% of 490 active;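 active = KCNQ1 current drop exceeding 3 SD of negative control wells, seen in both duplicate runs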;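 also: steady state current during a 2 s step from -80 to +40 mV; negative values mean current inhibition and positive values mean potentiation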
KCNQ2 inh: selectivity of KCNQ1 inhibitors: inhibition of rat KCNQ2 channel; KCNQ2 cells, FluxOR thallium flux fluorescence; 71% of 1,600 active; shares compounds with KCNQ1 inh; inhibition, % at 10 µM;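 active = mean percent inhibition of the KCNQ2 thallium signal more than 5 SD above the buffer-only control wells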;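 also: KCNQ2 expressed in CHO cells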
KCNQ1 KCNE1 spec: human KCNQ1/KCNE1 inhibition in KCNQ1 specificity screen | shares compounds with KCNQ1 inh | KCNQ1/KCNE1 cells, FluxOR thallium flux fluorescence | inhibition, % at 10 µM | 77% of 1,600 active;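 active = mean percent inhibition of duplicate wells above the buffer-only control mean plus 3 SD of those controls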
A number is an active result; – = inactive; · = no result given; + = active, no number.

SMILES	hERG protect	KCNQ1 inh	KCNK9 block	KCNK3 block	KCNQ1 act	KCNQ1 block val	CHO KCNQ1 ctr	KCNQ2 inh	KCNQ1 KCNE1 spec	others
Cc1nc(N2CCN(C)CC2)c2c(C)c(C(=O)Nc3ccc(F)cc3)sc2n1	–	–	–	–	–	·	·	·	·
O=C(NC1CCCC1)c1cc(COc2ccc3ncccc3c2)on1	–	8	–	–	–	91	–	–	–	KCNQ1 APC inh=+
CCOC(=O)c1ccc(NC(=S)NCCc2ccccc2F)cc1	–	8	–	–	–	84	–	77%	50%
COc1ccccc1N1CCN(S(=O)(=O)CCNC(=O)C2CCCCC2)CC1	–	–	–	–	–	·	·	·	·
Cc1occc1-c1nnc(SCC(=O)N2CCOCC2)n1CCc1ccccc1	–	6	–	–	–	36	–	–	45%
Cc1ccc(SCCNC(=S)Nc2cc(C)cc(C)c2)cc1	–	9	–	–	–	69.0	–	71.3%	77.0%
Cc1cc(=O)oc2cc(NC(=O)c3cc(F)ccc3F)ccc12	·	·	·	–	·	·	·	·	·
CC(C)Cn1c(N)c(C(=O)COC(=O)c2cc(-c3ccccc3)nc3ccccc23)c(=O)n(C)c1=O	–	7	–	–	–	106	–	120%	156%	KCNQ1 APC inh=–
O=C1NC(=Nc2ccccc2Cl)S/C1=C\c1ccc(C(=O)O)cc1	–	–	–	–	–	·	·	·	·
O=C(c1ccccc1Br)N1CCC(c2nc3ccccc3s2)CC1	–	–	–	–	–	·	·	·	·
Cc1cc(C)n2nc(SCC(=O)N(CCC#N)c3ccc(F)cc3)nc2n1	·	·	·	–	·	·	·	·	·
Cc1cc(C(=O)Nn2c(C3CCCCC3)nc3ccccc3c2=O)ccc1[N+](=O)[O-]	–	–	–	–	–	·	·	·	·
COC(=O)CN1C(c2ccccc2O)Nc2ccc(Br)cc2C1c1ccccc1 (stereo unspecified)	–	8	-6.59	–	–	98.5	0.361	86.0%	132.5%
COc1ccc(CN(CCCN2CCOCC2)C(=O)Nc2ccccc2)cc1OC	–	–	–	–	–	·	·	·	·
CCOC(=O)CC1CCCCN1C(=O)c1cc(COc2cccc3cnccc23)on1 (stereo unspecified)	–	11	–	–	–	136	–	92%	58%	KCNQ1 APC inh=–
N#C/C(=C(/O)CSc1nnc(Cc2cccs2)n1C1CCCCC1)c1nc2ccccc2[nH]1	–	–	–	–	–	·	·	·	·
Cc1ccc(C)c(OCCC(=O)OCC(=O)NNC(=O)c2ccccc2)c1	·	·	·	–	·	·	·	·	·
O=C(Nc1ccccc1)Nc1ccccc1NS(=O)(=O)c1cccs1	–	10	–	–	–	64.0	–	63.7%	–
Cc1cc(S(=O)(=O)N2CCN(c3c(C)cccc3C)CC2)ccc1F	–	8	–	–	–	103	–	81%	136%	KCNQ1 APC inh=–
CCCCCCCN1C2=NCCCN2c2ccccc21	–	7	–	–	–	50.5	–	–	55.0%
C=CC(=O)N(CCC)C(c1ccccc1)c1ccccc1OC (stereo unspecified)	–	–	–	–	–	·	·	·	·
CCN(CC)c1cccc(OCC(=O)N2c3ccccc3CC2C)c1 (stereo unspecified)	·	·	·	–	·	·	·	·	·
CC(=O)/C(N=Nc1cccc(C(F)(F)F)c1)=C(\C)O	–	–	–	–	–	·	·	·	·
O=C(Nc1ccc(Br)c(C(F)(F)F)c1)c1ccccc1	–	6	-7.74	–	–	125.0	–	136.7%	109.5%	KCNQ1 APC inh=–
CN1CCN(c2nc(-c3ccccc3)cc(C(F)(F)F)n2)CC1	–	–	–	–	–	·	·	·	·
COC(=O)c1c(NC(=O)c2nc3ccccc3s2)sc2c1CCN(C(C)=O)C2	·	·	·	–	·	·	·	·	·

Screening results (PubChem BioAssay)
